pIC50: −log10 of the molar value.
Columns and labels:
Substance-P receptor [1] = target: T1, Substance-P receptor (Homo sapiens, UniProt P25103); test: In vitro inhibition of binding of [125I]Bolton-Hunter SP to Tachykinin receptor 1 in human IM-9 cell line at a concentration of 10 nM; assay type: cell-based
Outline: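 Single-point screen at 10 nM test compound, run in triplicate, measuring displacement of [125I]Bolton-Hunter SP binding on human IM-9 cells expressing NK-1 receptors.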

Substance-P receptor [2] = target: T1, Substance-P receptor; test: In vitro inhibition of binding of [125I]Bolton-Hunter SP to Tachykinin receptor 1 in human IM-9 cell line; assay type: cell-based
[3] = Bioavailability in dog; assay type: ADME, organism-based, Canis lupus familiaris; conditions: in vivo
Canis familiaris = species on record: Canis familiaris; test: In vitro microsome stability tested in dog liver expressed as percent remaining […]; assay type: functional; conditions: Canis lupus familiaris

T1 sequence (P25103 whole entry): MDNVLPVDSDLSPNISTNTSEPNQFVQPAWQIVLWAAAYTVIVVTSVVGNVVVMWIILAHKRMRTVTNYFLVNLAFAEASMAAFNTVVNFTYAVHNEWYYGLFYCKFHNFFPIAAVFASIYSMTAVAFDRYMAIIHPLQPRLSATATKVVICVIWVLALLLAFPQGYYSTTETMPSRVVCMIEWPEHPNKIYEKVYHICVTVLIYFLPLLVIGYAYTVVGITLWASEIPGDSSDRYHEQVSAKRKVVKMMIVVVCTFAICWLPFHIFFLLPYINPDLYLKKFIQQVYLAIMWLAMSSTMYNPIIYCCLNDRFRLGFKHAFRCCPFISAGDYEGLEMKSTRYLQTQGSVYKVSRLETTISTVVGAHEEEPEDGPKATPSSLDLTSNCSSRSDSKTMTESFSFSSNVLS

| SMILES | inhibition (Substance-P receptor [1]) [%] | pIC50 (Substance-P receptor [2]) | bioavailability [3] [%] | Remaining (Canis familiaris) [%] |
| --- | --- | --- | --- | --- |
| COc1ccccc1CN(CC(Cc1c[nH]c2ccccc12)NC(=O)CCC(=O)c1ccc(F)cc1)C(C)=O (configuration not stated) | 66 | 8.22 |  |  |
| COc1cccc(CC(=O)NC(Cc2c[nH]c3ccccc23)CN(Cc2ccccc2OC)C(C)=O)c1 (configuration not stated) | 22 |  |  |  |
| COc1ccccc1CN(CC(Cc1c[nH]c2ccccc12)NC(=O)Cc1ccccc1Cl)C(C)=O (configuration not stated) | 30 |  |  |  |
| COc1ccccc1CN(CC(Cc1c[nH]c2ccccc12)NC(=O)CSc1ccccn1)C(C)=O (configuration not stated) | 41 | 7.97 |  |  |
| CCOCC(=O)NC(Cc1c[nH]c2ccccc12)CN(Cc1ccccc1OC)C(C)=O (configuration not stated) | 4 |  |  |  |
| COc1ccccc1CN(C[C@@H](Cc1c[nH]c2ccccc12)NC(=O)CN1CCC(N2CCCCC2)CC1)C(C)=O [LANEPITANT] |  |  | 9 |  |
| COc1ccccc1CN(CC(Cc1c[nH]c2ccccc12)NC(=O)CCC(=O)c1ccc(Cl)cc1)C(C)=O (configuration not stated) | 49 |  |  |  |
| COc1ccccc1CN(C[C@@H](Cc1c[nH]c2ccccc12)NC(=O)CCC(=O)c1ccccc1)C(C)=O | 20 | 7.47 |  |  |
| COc1ccccc1CN(CC(Cc1c[nH]c2ccccc12)NC(=O)c1ccccc1)C(C)=O (configuration not stated) | 0 |  |  |  |
| COc1ccccc1CN(CC(Cc1c[nH]c2ccccc12)NC(=O)CCc1ccccc1)C(C)=O (configuration not stated) | 20 |  |  |  |
| COc1ccccc1CN(CC(Cc1c[nH]c2ccccc12)NC(=O)c1ccccc1Cl)C(C)=O (configuration not stated) | 0 |  |  |  |
| COc1ccccc1CN(CC(Cc1c[nH]c2ccccc12)NC(=O)Cc1ccccc1)C(C)=O (configuration not stated) | 18 |  |  |  |
| COc1ccccc1CN(CC(Cc1c[nH]c2ccccc12)NC(=O)Cc1ccc2c(c1)OCCO2)C(C)=O (configuration not stated) | 46 | 8.08 |  |  |
| CC(=O)N(Cc1ccccc1Cl)C[C@@H](Cc1c[nH]c2ccccc12)NC(=O)COc1ccc(-n2ccnc2)cc1 |  |  | 36 | 96 |
| COc1ccccc1CC(=O)NC(Cc1c[nH]c2ccccc12)CN(Cc1ccccc1OC)C(C)=O (configuration not stated) | 23 |  |  |  |

Further lines, with some results ahead:

| inhibition (Substance-P receptor [1]) [%] | pIC50 (Substance-P receptor [2]) | bioavailability [3] [%] | SMILES | Remaining (Canis familiaris) [%] |
| --- | --- | --- | --- | --- |
| 3 |  |  | COc1cccc(OCC(=O)NC(Cc2c[nH]c3ccccc23)CN(Cc2ccccc2OC)C(C)=O)c1 (configuration not stated) |  |
| 87 | 9.09 |  | COc1ccccc1CN(CC(Cc1c[nH]c2ccccc12)NC(=O)COc1ccc(CO)cc1)C(C)=O (configuration not stated) |  |
| 13 |  |  | COc1ccc(C(=O)NC(Cc2c[nH]c3ccccc23)CN(Cc2ccccc2OC)C(C)=O)cc1 (configuration not stated) |  |
| 68 | 8.46 |  | COc1ccccc1CN(CC(Cc1c[nH]c2ccccc12)NC(=O)COc1ccc(C(C)=O)cc1)C(C)=O (configuration not stated) |  |
| 63 | 8.48 |  | COc1ccc(C(=O)CCC(=O)NC(Cc2c[nH]c3ccccc23)CN(Cc2ccccc2OC)C(C)=O)cc1 (configuration not stated) |  |
|  | 9.01 | 47 | COc1ccccc1CN(C[C@@H](Cc1c[nH]c2ccccc12)NC(=O)COc1ccc(-c2csnn2)cc1)C(C)=O | 67 |
|  | 9.32 | 14 | COc1ccccc1CN(C[C@@H](Cc1c[nH]c2ccccc12)NC(=O)COc1ccc(-n2ccnc2)cc1)C(C)=O | 87 |
| 81 | 8.01 |  | COc1ccc(CC(=O)NC(Cc2c[nH]c3ccccc23)CN(Cc2ccccc2OC)C(C)=O)cc1 (configuration not stated) |  |
|  | 9.37 | 17 | COc1ccccc1CN(C[C@@H](Cc1c[nH]c2ccccc12)NC(=O)COc1ccc(CO)cc1)C(C)=O | 28 |
| 19 |  |  | COc1ccccc1CN(CC(Cc1c[nH]c2ccccc12)NC(=O)COc1ccc(Cl)cc1)C(C)=O (configuration not stated) |  |
| 42 | 7.62 |  | COc1ccccc1CN(CC(Cc1c[nH]c2ccccc12)NC(=O)COc1ccccc1OC)C(C)=O (configuration not stated) |  |
| 52 | 7.99 |  | COc1ccc(OCC(=O)NC(Cc2c[nH]c3ccccc23)CN(Cc2ccccc2OC)C(C)=O)cc1 (configuration not stated) |  |
| 59 | 8.49 |  | COc1ccccc1CN(CC(Cc1c[nH]c2ccccc12)NC(=O)COc1ccc(O)cc1)C(C)=O (configuration not stated) |  |
| 25 |  |  | COc1ccccc1CN(CC(Cc1c[nH]c2ccccc12)NC(=O)Cc1ccc(O)cc1)C(C)=O (configuration not stated) |  |

Source: ChEMBL document CHEMBL1134108, “Expedited discovery of second generation NK-1 antagonists: identification of a nonbasic aryloxy substituent” (Bioorg Med Chem Lett, 2001)
